Assay results as given in ChEMBL document CHEMBL1152220, “Discovery of a highly orally bioavailable c-5-[6-(4-Methanesulfonyloxyphenyl)hexyl]-2-methyl-1,3-dioxane-r-2-carboxylic acid as a potent hypoglycemic and hypolipidemic agent” (Bioorg Med Chem Lett, 2008).
pEC50: −log10 of the molar value. Activity calls are given as the source filed them. The calls are words filed in the database; no cut-off is given here.

Legend:
[1] = target: T1, Peroxisome proliferator-activated receptor alpha (Homo sapiens) (UniProt Q07869); experiment: Agonist activity at human PPARalpha ligand binding domain expressed in human HepG2 cells co-transfected with PPRE3-TK-luc assessed as induction of beta-galactosidase activity at 10 uM by transactivation assay; assay type: cell-based
T1 sequence (whole entry): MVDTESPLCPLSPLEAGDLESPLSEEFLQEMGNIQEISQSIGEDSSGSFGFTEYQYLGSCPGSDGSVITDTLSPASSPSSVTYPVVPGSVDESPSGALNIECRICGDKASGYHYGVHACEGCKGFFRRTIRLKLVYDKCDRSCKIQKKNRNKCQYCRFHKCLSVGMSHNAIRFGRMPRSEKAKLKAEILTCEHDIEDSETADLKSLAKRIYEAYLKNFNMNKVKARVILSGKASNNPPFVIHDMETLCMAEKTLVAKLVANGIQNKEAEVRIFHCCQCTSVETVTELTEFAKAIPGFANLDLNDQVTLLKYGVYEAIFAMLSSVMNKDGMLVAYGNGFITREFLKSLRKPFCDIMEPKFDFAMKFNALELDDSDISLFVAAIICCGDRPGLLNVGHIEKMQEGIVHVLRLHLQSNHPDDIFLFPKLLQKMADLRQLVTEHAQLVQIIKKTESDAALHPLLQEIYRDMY
Summary of the method: (§1)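 HepG2 cells were transfected with a pSG5 vector carrying hPPARα or hPPARγ cDNA and cotransfected with PPRE3-TK-luc. Firefly luciferase was measured with a commercial assay, and β-galactosidase was read on an ELISA reader. Activity is expressed as fold induction. Single-point testing was at 10 µM for hPPARα and 0.2 µM for hPPARγ, with EC50 given elsewhere.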

Mus musculus [2] = experiment: Reduction of triglyceride level in Swiss albino mouse serum at 10 mg/kg/day, po for 6 days relative to control; assay type: functional; parameters: scale not given: the % may be the effect or the level left
Summary of the method: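 Male Swiss albino mice aged 6–8 weeks were dosed orally at 10 mg/kg/day for 6 days. Serum triglyceride is reported as % change relative to vehicle controls, as the mean of n = 6.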

[3] = target: T2, Peroxisome proliferator-activated receptor gamma (Homo sapiens) (UniProt P37231); experiment: (§2) Agonist activity at human PPARgamma ligand binding domain expressed in human HepG2 cells co-transfected with PPRE3-TK-luc assessed as induction of beta-galactosidase activity by transactivation assay; assay type: cell-based; summary of the method: as §1
T2 sequence (whole entry): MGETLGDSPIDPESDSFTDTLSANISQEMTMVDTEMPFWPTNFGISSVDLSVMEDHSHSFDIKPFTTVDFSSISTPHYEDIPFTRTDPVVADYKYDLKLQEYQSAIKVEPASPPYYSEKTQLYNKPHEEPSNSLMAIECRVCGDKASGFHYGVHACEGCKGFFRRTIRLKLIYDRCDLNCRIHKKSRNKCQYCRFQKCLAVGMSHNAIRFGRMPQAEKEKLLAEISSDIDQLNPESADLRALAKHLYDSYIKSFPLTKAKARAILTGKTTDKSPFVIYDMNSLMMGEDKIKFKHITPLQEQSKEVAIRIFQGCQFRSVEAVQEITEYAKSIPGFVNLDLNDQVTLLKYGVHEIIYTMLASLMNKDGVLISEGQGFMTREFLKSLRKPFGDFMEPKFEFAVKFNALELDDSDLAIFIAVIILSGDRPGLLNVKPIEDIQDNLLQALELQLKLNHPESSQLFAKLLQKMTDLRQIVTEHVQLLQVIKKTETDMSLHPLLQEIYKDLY

[4] = target: T3, Peroxisome proliferator-activated receptor alpha (Homo sapiens, UniProt Q07869); experiment: Agonist activity at human PPARalpha ligand binding domain expressed in human HepG2 cells co-transfected with PPRE3-TK-luc assessed as induction of beta-galactosidase activity by transactivation assay; assay type: cell-based
T3 sequence (Q07869 whole entry): T1 sequence (whole entry)
Summary of the method: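 HepG2 cells were transfected with a pSG5 vector carrying hPPARα or hPPARγ cDNA and cotransfected with PPRE3-TK-luc. Firefly luciferase was measured with a commercial assay, and β-galactosidase was read on an ELISA reader. Activity is expressed as fold induction.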

Rattus norvegicus [5] = experiment: Hypolipidemic activity in high cholesterol fed Sprague-Dawley rat assessed as reduction of triglyceride level at 3 mg/kg/day for 4 days relative to control; parameters: scale not given: the % may be the effect or the level left
[6] = target: T4, Peroxisome proliferator-activated receptor gamma (Homo sapiens, UniProt P37231); experiment: as §2; assay type: cell-based; summary of the method: as §1
T4 sequence (P37231 whole entry): T2 sequence (whole entry)

Mus musculus [7] = experiment: Hypolipidemic activity in db/db mouse assessed as reduction of triglyceride level at 3 mg/kg/day for 6 days relative to control; assay type: functional; parameters: scale not given: the % may be the effect or the level left
Summary of the method: (§3)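 Male db/db mice aged 6–8 weeks were dosed daily for 6 days. Plasma glucose and triglycerides were measured, and results are reported as % change relative to vehicle-treated controls.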

Rattus norvegicus [8] = experiment: Hypolipidemic activity in high cholesterol fed Sprague-Dawley rat assessed as effect on HDL-C level at 3 mg/kg/day for 4 days relative to control
Rattus norvegicus [9] = experiment: Hypolipidemic activity in high cholesterol fed Sprague-Dawley rat assessed as reduction of total cholesterol level at 3 mg/kg/day for 4 days relative to control; parameters: scale not given: the % may be the effect or the level left
Mus musculus [10] = experiment: Hypoglycemic activity in db/db mouse assessed as reduction of plasma glucose level at 3 mg/kg/day for 6 days relative to control; assay type: functional; parameters: scale not given: the % may be the effect or the level left; summary of the method: as §3
Rattus norvegicus [11] = experiment: Hypolipidemic activity in high cholesterol fed Sprague-Dawley rat assessed as reduction of LDL-C level at 3 mg/kg/day for 4 days relative to control; parameters: scale not given: the % may be the effect or the level left
Rattus norvegicus [12] = experiment: (§4) Cmax in Wistar rat at 30 mg/kg, po; assay type: ADME, organism-based; parameters: dose 30 mg/kg, route oral; details: in vivo
Rattus norvegicus [13] = experiment: (§5) AUC (0 to infinity) in Wistar rat at 30 mg/kg, po; assay type: ADME, organism-based, Plasma; parameters: time infinity, dose 30 mg/kg, route oral; details: in vivo
[14] = Half life in Wistar rat at 30 mg/kg, po; assay type: ADME, organism-based; parameters: dose 30 mg/kg, route oral; details: in vivo
[15] = Tmax in Wistar rat at 30 mg/kg, po; assay type: ADME, organism-based; parameters: dose 30 mg/kg, route oral; details: in vivo
[16] = as §4; assay type: ADME, organism-based; parameters: dose 30 mg/kg, route oral; details: Wistar, in vivo
[17] = as §5; assay type: ADME, organism-based, Plasma; parameters: time infinity, dose 30 mg/kg, route oral; details: Wistar, plasma

C[C@]1(C(=O)O)OC[C@@H](CCCCc2ccc(Cl)cc2)CO1
fold change (FC) [1]: 2.6
Activity (Mus musculus [2]): -10%

CS(=O)(=O)Oc1ccc(CCCCC[C@H]2CO[C@@](C)(C(=O)O)OC2)cc1
Activity [3]: inactive
pEC50 [4]: 5.60
Activity (Mus musculus [2]): -28%

C[S+]([O-])c1ccc(CCCC[C@H]2CO[C@@](C)(C(=O)O)OC2)cc1 (stereo not given in full)
fold change (FC) [1]: 2
Activity (Mus musculus [2]): -12%

COc1ccc(CCCC[C@H]2CO[C@@](C)(C(=O)O)OC2)cc1
fold change (FC) [1]: 2.5
Activity (Mus musculus [2]): -11%

CSc1ccc(CCCC[C@H]2CO[C@@](C)(C(=O)O)OC2)cc1
fold change (FC) [1]: 4
Activity (Mus musculus [2]): -14%

C[C@]1(C(=O)O)OC[C@@H](CCCCc2ccc(O)cc2)CO1
fold change (FC) [1]: 1.2
Activity (Mus musculus [2]): -15%

C[C@]1(C(=O)O)OC[C@@H](CCCCc2ccc(OCc3ccccc3)cc2)CO1
fold change (FC) [1]: 2.3
Activity (Mus musculus [2]): -25%

Cc1cccc(Nc2cc(Cl)nc(SCC(=O)O)n2)c1C
fold change (FC) [1]: 3.3

C[C@]1(C(=O)O)OC[C@@H](CCCCc2ccc(F)cc2)CO1
fold change (FC) [1]: 2.3
Activity (Mus musculus [2]): -9%

CCO[C@@H](Cc1ccc(OCCc2ccc(OS(C)(=O)=O)cc2)cc1)C(=O)O [TESAGLITAZAR]
Activity (Rattus norvegicus [5]): -51%
pEC50 [6]: 7.89
Activity (Mus musculus [7]): -60%
Activity (Rattus norvegicus [8]): 18%
pEC50 [4]: 6.09
Activity (Rattus norvegicus [9]): -59%
Activity (Mus musculus [2]): -79%
Activity (Mus musculus [10]): -54%
Activity (Rattus norvegicus [11]): -31%

CS(=O)(=O)c1ccc(CCCC[C@H]2CO[C@@](C)(C(=O)O)OC2)cc1
fold change (FC) [1]: 1
Activity (Mus musculus [2]): -7%

CS(=O)(=O)Oc1ccc(CCCC[C@H]2CO[C@@](C)(C(=O)O)OC2)cc1
fold change (FC) [1]: 3
Activity [3]: inactive
pEC50 [4]: 4.70
Activity (Mus musculus [2]): -32%

Cc1ccc(CCCC[C@H]2CO[C@@](C)(C(=O)O)OC2)cc1
fold change (FC) [1]: 3.2
Activity (Mus musculus [2]): -22%

Cc1ccc(-c2nc(CCCC[C@H]3CO[C@@](C)(C(=O)O)OC3)c(C)o2)cc1
Activity (Rattus norvegicus [5]): -54%
pEC50 [6]: 5.15
Activity (Mus musculus [7]): -54%
Activity (Rattus norvegicus [8]): 88%
Cmax (Rattus norvegicus [12]): 41 µg/mL
AUC (Rattus norvegicus [13]): 99 µg·h/mL
half-life [14]: 1.5 h
Activity (Rattus norvegicus [9]): -49%
Activity (Mus musculus [2]): -67%
Tmax [15]: 0.67 h
Activity (Mus musculus [10]): -44%
Activity (Rattus norvegicus [11]): -68%

CS(=O)(=O)Oc1ccc(CCCCCC[C@H]2CO[C@@](C)(C(=O)O)OC2)cc1
Activity (Rattus norvegicus [5]): -63%
pEC50 [6]: 4.82
Activity (Mus musculus [7]): -50%
Activity (Rattus norvegicus [8]): 51%
Cmax [16]: 127 µg/mL
pEC50 [4]: 4.82
AUC(0-inf) [17]: 1490 µg·h/mL
half-life [14]: 12 h
Activity (Rattus norvegicus [9]): -56%
Activity (Mus musculus [2]): -71%
Tmax [15]: 4 h
Activity (Mus musculus [10]): -53%
Activity (Rattus norvegicus [11]): -46%
